An excerpt weighted towards active compounds, which were near 1.9% of everything screened.
ADAM10 inh = ADAM10 inhibition, QFRET primary screen. O14672. 0.62% of 370,000 active. AID 720582. inhibition, % at 7 µM. recombinant ADAM10, EDANS/DABCYL FRET peptide cleavage, 3 h;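 active = inhibition above a per-campaign cutoff equal to the mean of compounds falling between control-based bounds plus 3 SD, cut at about 20% in these data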;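 also: 0% = DMSO wells while the 100% control is not disclosed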
ADAM17 inh = ADAM17 inhibition, QFRET primary screen; P78536; recombinant ADAM17, EDANS/DABCYL FRET peptide cleavage; inhibition, % at 6.95 µM; 0.83% of 370,000 active; AID 720648;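 active = inhibition above the mean of compounds lying between control limits plus 3 SD, set per campaign, cut at about 8.5% in these data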;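 also: 0% = DMSO-only wells as the low control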
SENP1 inh = SENP1 (human) catalytic domain inhibition; Q9P0U3; recombinant SENP1 catalytic domain, CyPet-SUMO1-YPet FRET cleavage; inhibition, % at 10 µM; 0.21% of 360,000 active;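 active = inhibition at least 30% at 10 µM, raw YFP signal under a set limit, fluorescence ratio 0.5 to 1.5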;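 also: 0% = enzyme with DMSO and 100% = no enzyme wells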
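Test system: recombinant human SENP1 catalytic domain, His6-tagged / Medium: pH 8 Tris buffer with EDTA, NaCl, BME, BSA, NP40, catalase / Also added: SUMO1 FRET substrate flanked by Cypet and Ypet, 25 nM / Times: 50 min reaction at room temperature / Signal: FRET, CFP and YFP emission / Control set: no-enzyme low control and enzyme-plus-DMSO high control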
FAS-TE inh = FAS thioesterase (human) inhibition; 0.67% of 360,000 active; recombinant FAS-TE, OMFH fluorogenic substrate, fluorescence endpoint; inhibition, % at 15 µM; AID 602261; P49327;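 active = compounds whose normalised, plate-corrected inhibition of enzyme fluorescence in the single-dose primary screen is 50% or more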;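 also: 0% = DMSO with enzyme and 100% = substrate without enzyme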
ADAM10 confirm = confirmation of inhibitors of human ADAM10 | shares compounds with ADAM10 inh | ADAM10 QFRET peptide cleavage, EDANS fluorescence | inhibition, % at 6.95 µM | 1% of 2,100 active;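 active = inhibition above about 20% chosen separately for each screening run, limit read from the data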;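 also: 0% = DMSO wells and 100% = marimastat wells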
ADAM17 ctr = inhibits human ADAM17 in ADAM10 exosite counter-screen. ADAM17 QFRET peptide cleavage, EDANS fluorescence. inhibition, % at 6.95 µM. 0.5% of 2,100 active. shares compounds with ADAM10 inh;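 active = mean triplicate inhibition above the solvent-only control wells' mean plus 3 SD, cut at about 12% in these data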;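 also: 0% = DMSO wells and 100% = marimastat wells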
ADAM10 ctr = counter-screen for ADAM17 exosite inhibitors: inhibitors of human ADAM10. shares compounds with ADAM17 inh. recombinant ADAM10, EDANS/DABCYL FRET peptide cleavage, 3 h. inhibition, % at 6.95 µM. 47% of 2,900 active;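 active = mean inhibition over the triplicate runs exceeds the activity threshold set in the earlier primary screen, cut at about 20% in these data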;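 also: 0% = DMSO wells and 100% = marimastat wells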
ADAM17 confirm = human ADAM17 inhibition, confirmation; recombinant ADAM17, EDANS/DABCYL QFRET peptide cleavage; inhibition, % at 6.95 µM; shares compounds with ADAM17 inh; 65% of 2,900 active; AID 743257;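 active = mean inhibition across replicates above the hit cutoff set in the primary screen, cut at about 8.5% in these data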;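 also: 0% = DMSO wells and 100% = marimastat wells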
* = called active by the depositor; · = no result shown.

SMILES	ADAM10 inh	ADAM17 inh	SENP1 inh	FAS-TE inh	ADAM10 confirm	ADAM17 ctr	ADAM10 ctr	ADAM17 confirm
CCOC(=O)c1sc(NC(=O)CN2C(=O)NC3(CC(C)CC(C)(C)C3)C2=O)cc1C (configuration not stated)	24*	13*	0	12	1	1	18	14*
CNc1ccc(C=C2C=Cc3ccccc32)cc1	41*	13*	7	30	6	1	46*	18*
O=C(N[C@H](C(=O)N1CCC[C@H]1C(=O)NC1CCCC1)C1CCCCC1)c1ccc(Cl)c(Cl)c1	0	3	·	·	·	·	·	·
COc1cc(/C=N/NC(=O)[C@H](Cc2c[nH]c3ccccc23)NC(=O)OCC(C)C)cc([N+](=O)[O-])c1O	32*	16*	3	14	5	0	13	7
CC1(C(=O)NCc2ccc(C(F)(F)F)cc2)CCN1Cc1cc2ccccc2o1 (configuration not stated)	24*	11*	1	27	2	0	15	7
O=C(Nc1ccc(Nc2ccccc2)cc1)c1c(F)c(F)c(F)c(F)c1F	20*	14*	2	22	5	1	30*	14*
COc1cc(C(c2c(C)[nH][nH]c2=O)c2c(C)[nH][nH]c2=O)cc([N+](=O)[O-])c1O	20*	10*	1	2	5	0	3	0
CC(C)C[C@H](NC(=O)c1[nH]cnc1C(=O)N[C@H](C)c1ccccc1)C(=O)OCc1ccccc1	27*	13*	1	17	6	3	46*	21*
CCc1nc2ccc(C(=O)Nc3cc(-c4ccccc4)ccc3OC)cn2c1N(C)Cc1nccs1	27*	11*	-21	18	6	2	20	15*
CC(=O)Nc1ccc(SC[C@H](Cc2ccccc2)N2CC[C@@H](C(C)(C)C)CCC2=O)cc1	36*	12*	-1	23	5	1	22*	15*
O=S1(=O)c2ccc(Br)cc2OCCC2CCCCN21 (configuration not stated)	-13	-3	·	·	·	·	·	·
Cc1ccsc1S(=O)(=O)n1c(CN2CCOCC2)nc2ccccc21	-6	-2	·	·	·	·	·	·
COC(=O)[C@]12C[C@H](CC(=O)N3CCC(c4ccccc4)CC3)C(=O)N(Cc3ccco3)C1=C[C@H](COCc1ccccc1)O[C@@H]2C	4	3	·	·	·	·	·	·
COCC(=O)N[C@H]1C[C@@H]2O[C@H](CO)CC[C@@H]2O[C@@H]1CCc1ccc(-c2ccccc2)cc1	3	0	·	·	·	·	·	·
COc1ccc(NS(=O)(=O)c2cc(NC(=O)c3ccccc3F)ccc2N2CCCC2)cc1	16	8	4	32	·	·	·	·
O=C(/C=C(\Nc1cccc(F)c1)c1ccccc1)c1ccccc1	-7	-3	·	·	·	·	·	·
Oc1ccc(Cl)cc1-c1cc(-c2cccc(Br)c2)n[nH]1	25*	10*	-3	21	13	4	31*	17*
Cc1c(O)ccc(C(=O)COc2ccccc2F)c1O	22*	12*	4	-3	1	0	27*	12*
O=C(Nc1nc2ccc(F)cc2s1)C1CCN(S(=O)(=O)c2cc([N+](=O)[O-])ccc2Cl)CC1	21*	8.8*	-4	29	5	2	15	13*
NNC(=O)/C(=N/Nc1ccccc1)S(=O)(=O)c1ccc(Cl)cc1	21*	11*	2	-1	4	3	15	9.9*
C(=C\c1ccccc1)/CN1CCN(C(c2ccccc2)c2nnnn2Cc2ccccc2)CC1 (configuration not stated)	16	8	1	18	·	·	·	·
CCc1nc2ccccc2c(C(=O)OCC(=O)Nc2ccc(S(=O)(=O)N3CCOCC3)cc2)c1C	20*	10.0*	-2	21	9	2	21*	12*
CC(C)(C)c1ccc(-c2nnc(SCC(=O)Nc3cccc4ccccc34)n2Cc2ccco2)cc1	20*	9.2*	·	·	6	2	36*	17*
OC(c1cccc(Cl)c1)c1nc(-c2ccccc2)cs1 (configuration not stated)	3	0	1	14	·	·	·	·
CC(C)(C)C1=Nn2c(nnc2-c2ccc(C(C)(C)C)cc2)SC1	0	-2	·	·	·	·	·	·
SMILES	ADAM10 inh	ADAM17 inh	SENP1 inh	FAS-TE inh	ADAM10 confirm	ADAM17 ctr	ADAM10 ctr	ADAM17 confirm
Cc1ccc2nc(-c3ccc(CN4CCC5(CC4)CNc4ccccc45)cc3)c(-c3ccccc3)nc2c1	-19	-1	·	·	·	·	·	·
O=[N+]([O-])c1cccc(C2=Nn3c(nnc3-c3ccccc3)SC2)c1	-3	0	·	·	·	·	·	·
CN(C)S(=O)(=O)c1cc(NC(=O)CSc2nn(-c3ccc(Cl)cc3)c(=S)s2)ccc1Cl	5	-1	-1	39	·	·	·	·
Cc1cc(C)cc(NC(=O)C2(c3ccccc3)CC2(Cl)Cl)c1 (configuration not stated)	20*	9.9*	3	32	6	2	14	9.6*
COc1ccc(COC(=O)Oc2ccc(CNC(C)=O)cc2OC)c([N+](=O)[O-])c1	1	-1	6	-1	·	·	·	·
CCOC(=O)C1=CCC(c2ccccc2)N(S(=O)(=O)c2ccccc2)C1 (configuration not stated)	22*	15*	0	19	3	1	13	6
CCOc1cc(S(=O)(=O)Nc2cc(C)cc(C)c2)ccc1Cl	36*	20*	1	24	3	1	27*	15*
CCOC(=O)[C@@]12CCC3=C1N(CCC3)C(=O)[C@H](CC(=O)N1CCCCC1)C2	-12	-8	·	·	·	·	·	·
CCN(c1ccc(NS(=O)(=O)c2cc(Cl)ccc2Cl)cc1)C(C)C	24*	11*	3	25	2	1	13	10.0*
